Assay [1] in a line: Growth inhibition of glioblastoma cells (LN18) by the compound (300 uM) upon incubation for 24 hours using MTT assay. It counts as functional, Homo sapiens. Further details: unit not given here. Put shortly: (§1)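 Human glioblastoma cells were kept in DMEM with 4.5 g/L glucose, 5% FCS and antibiotics, then plated for 24-72 h. They were exposed in fresh complete medium for 24, 48 or 72 h to 0, 100, 200 or 300 µM compound, with stocks in methanol/PBS 1:20. MTT at 0.2 mg/mL was present for the final 2 h. Formazan was dissolved in 0.1 N HCl/2-propanol and read at 540 nm. Readings were expressed relative to untreated cells. Triplicate wells.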
(Formazan colour is commonly taken as a measure of viable cells.)

The nature of assay [2]: Growth inhibition of glioblastoma cells (LNZ 308) by the compound (100 uM) upon incubation for 24 hours using MTT assay. It counts as functional, Homo sapiens. In outline:
as §1

A short description of assay [3]: Growth inhibition of glioblastoma cells (LNZ 308) by the compound (300 uM) upon incubation for 24 hours using MTT assay. It counts as functional, Homo sapiens. In outline:
as §1

Assay [4] has as its target T1, Alpha-mannosidase (Glycine max) (UniProt Q9SEH8).
T1 sequence (whole entry): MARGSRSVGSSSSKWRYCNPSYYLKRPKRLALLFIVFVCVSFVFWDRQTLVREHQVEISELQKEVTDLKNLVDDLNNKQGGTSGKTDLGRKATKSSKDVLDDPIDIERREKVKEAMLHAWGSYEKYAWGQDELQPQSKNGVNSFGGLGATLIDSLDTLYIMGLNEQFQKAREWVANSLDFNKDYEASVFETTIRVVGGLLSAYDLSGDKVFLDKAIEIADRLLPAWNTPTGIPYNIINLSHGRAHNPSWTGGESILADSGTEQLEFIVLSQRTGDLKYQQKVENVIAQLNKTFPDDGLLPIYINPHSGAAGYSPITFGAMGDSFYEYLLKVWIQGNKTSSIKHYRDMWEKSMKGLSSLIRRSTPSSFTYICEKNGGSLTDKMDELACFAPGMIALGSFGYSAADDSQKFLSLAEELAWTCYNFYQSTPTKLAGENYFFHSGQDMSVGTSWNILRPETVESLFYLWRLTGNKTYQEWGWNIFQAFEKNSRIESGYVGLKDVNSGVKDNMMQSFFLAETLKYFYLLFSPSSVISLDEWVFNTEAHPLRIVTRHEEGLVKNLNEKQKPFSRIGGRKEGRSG
As to conditions: Prunus dulcis; 1 mM.

Assay [5] can be described thus: Growth inhibition of glioblastoma cells (LN18) by the compound (100 uM) upon incubation for 24 hours using MTT assay. It counts as functional, Homo sapiens. Put shortly: as §1
Assay [6] is described as follows: Growth inhibition of glioblastoma cells (LNZ 308) by the compound (200 uM) upon incubation for 24 hours using MTT assay. It counts as functional, Homo sapiens. In outline: as §1
A short description of assay [7]: Growth inhibition of glioblastoma cells (LN18) by the compound (200 uM) upon incubation for 24 hours using MTT assay. The assay is classed as functional, Homo sapiens. Further details: unit: %. Put shortly: as §1
The nature of assay [8]: Growth inhibition of glioblastoma cells (LN18) by the compound (200 uM) upon incubation for 48 hours using MTT assay. Further details: unit not given here. The assay is classed as functional, Homo sapiens. Put shortly: as §1
Assay [9] is described as follows: Growth inhibition of glioblastoma cells (LN18) by the compound (300 uM) upon incubation for 72 hours using MTT assay. The assay is classed as functional, Homo sapiens. Set-up: unit not given here. Put shortly:
as §1

Assay [10] is described as follows: Growth inhibition of glioblastoma cells (LNZ 308 cell) by the compound (300 uM) upon incubation for 24 hours using MTT assay. Set-up: unit not given here. The assay is classed as functional, Homo sapiens. Put shortly: as §1
A short description of assay [11]: Growth inhibition of glioblastoma cells (LNZ 308 cell) by the compound (300 uM) upon incubation for 48 hours using MTT assay. It counts as functional, Homo sapiens. Further details: unit: %. In outline:
as §1

Assay [12] can be described thus: Growth inhibition of glioblastoma cells (LNZ 308 cell) by the compound (100 uM) upon incubation for 72 hours using MTT assay. Further details: unit not given here. The assay is classed as functional, Homo sapiens. Put shortly:
as §1

The nature of assay [13]: Growth inhibition of glioblastoma cells (LN18) by the compound (300 uM) upon incubation for 48 hours using MTT assay. The assay is classed as functional, Homo sapiens. Further details: unit: %. In outline: as §1
Assay [14] is described as follows: Growth inhibition of glioblastoma cells (LN18) by the compound (100 uM) upon incubation for 48 hours using MTT assay. The assay is classed as functional, Homo sapiens. Further details: unit: %. In outline: as §1
The nature of assay [15]: Growth inhibition of glioblastoma cells (LNZ 308 cell) by the compound (200 uM) upon incubation for 48 hours using MTT assay. The assay is classed as functional, Homo sapiens. Set-up: unit: %. In outline:
as §1

Assay [16] can be described thus: Growth inhibition of glioblastoma cells (LN18) by the compound (200 uM) upon incubation for 72 hours using MTT assay. It counts as functional, Homo sapiens. Set-up: unit not given here. Put shortly: as §1
Assay [17] is described as follows: Growth inhibition of glioblastoma cells (LNZ 308 cell) by the compound (200 uM) upon incubation for 72 hours using MTT assay. It counts as functional, Homo sapiens. Set-up: unit: %. In outline: as §1
Assay [18] in a line: Growth inhibition of glioblastoma cells (LNZ 308 cell) by the compound (300 uM) upon incubation for 72 hours using MTT assay. It counts as functional, Homo sapiens. Further details: unit: %. Put shortly:
as §1

Assay [19] can be described thus: Growth inhibition of glioblastoma cells (LNZ 308 cell) by the compound (100 uM) upon incubation for 48 hours using MTT assay. It counts as functional, Homo sapiens. Set-up: unit not given here. Put shortly: as §1
Assay [20] in a line: Growth inhibition of glioblastoma cells (LN18) by the compound (100 uM) upon incubation for 72 hours using MTT assay. It counts as functional, Homo sapiens. Set-up: unit: %. In outline: as §1
Assay [21] is described as follows: Growth inhibition of glioblastoma cells (LNZ 308 cell) by the compound (200 uM) upon incubation for 24 hours using MTT assay. The assay is classed as functional, Homo sapiens. Further details: unit: %. Put shortly:
as §1

Assay [22] can be described thus: Growth inhibition of glioblastoma cells (LNZ 308 cell) by the compound (100 uM) upon incubation for 24 hours using MTT assay. Further details: unit not given here. It counts as functional, Homo sapiens. Put shortly:
as §1

A short description of assay [23]: Growth inhibition of glioblastoma cells (LNZ 308) by the compound (200 uM) upon incubation for 72 hours using MTT assay. It counts as functional, Homo sapiens. In outline: as §1
Assay [24] is described as follows: Growth inhibition of glioblastoma cells (LNZ 308) by the compound (100 uM) upon incubation for 72 hours using MTT assay. The assay is classed as functional, Homo sapiens. In outline: as §1
Assay [25] can be described thus: Growth inhibition of glioblastoma cells (LNZ 308) by the compound (100 uM) upon incubation for 48 hours using MTT assay. The assay is classed as functional, Homo sapiens. Put shortly: as §1
The nature of assay [26]: Growth inhibition of glioblastoma cells (LNZ 308) by the compound (300 uM) upon incubation for 48 hours using MTT assay. The assay is classed as functional, Homo sapiens. Put shortly: as §1
Assay [27] in a line: Growth inhibition of glioblastoma cells (LNZ 308) by the compound (200 uM) upon incubation for 48 hours using MTT assay. The assay is classed as functional, Homo sapiens. Put shortly: as §1
Assay [28] can be described thus: Growth inhibition of glioblastoma cells (LNZ 308) by the compound (300 uM) upon incubation for 72 hours using MTT assay. It counts as functional, Homo sapiens. In outline: as §1
A short description of assay [29]: Growth inhibition of glioblastoma cells (LN18) by the compound (200 uM) upon incubation for 24 hr using MTT assay. The assay is classed as functional, Homo sapiens. Put shortly: as §1
Assay [30] can be described thus: Growth inhibition of glioblastoma cells (LN18) by the compound (300 uM) after 24 hr using MTT assay. It counts as functional, Homo sapiens. Put shortly:
as §1

Assay [31] can be described thus: Growth inhibition of glioblastoma cells (LN18) by the compound (300 uM) upon incubation for 48 hr using MTT assay. It counts as functional, Homo sapiens. In outline: as §1
The nature of assay [32]: Growth inhibition of glioblastoma cells (LN18) by the compound (300 uM) upon incubation for 72 hr using MTT assay. The assay is classed as functional, Homo sapiens. Put shortly: as §1

Turning to `OC[C@@H](NC[C@H]1NC[C@H](O)[C@@H]1O)c1ccccc1`, the Growth inhibition worked out at 7 in [1]; 0 in assay [2]; 28 in [3]; 0 in assay [5]; 4 in assay [6]; 17 in [7]. The same compound yielded an inhibition in assay [4] of 55%.

Regarding `O=C(NCC(NC[C@H]1NC[C@H](O)[C@@H]1O)c1ccccc1)c1cccc(Br)c1` (some centres not stated), the Growth inhibition in assay [8] amounted to 46; in assay [9] it was 65; in assay [10], 50; in assay [11] it was 42; in assay [12], 43; in [13], 50. Besides, the Growth inhibition in assay [14] turned out to be 20; in assay [1] it was 52; in assay [15] it was 40; in assay [16], 61; in assay [17], 52; in assay [18], 59. The Growth inhibition in assay [19] was determined as 19; in assay [20], 43; in assay [21], 20; in assay [6], 20; in [7], 30; in assay [22] it was 2.

For the compound `O=C(OCC(NC[C@H]1NC[C@H](O)[C@@H]1O)c1ccccc1)c1ccc(F)cc1` (some centres not stated), the Growth inhibition in assay [8] is 16; in assay [9], 31; in assay [10] it was 21; in assay [11] it was 17; in assay [12], 8; in assay [13], 24. For the same compound, the Growth inhibition in [14] was 5; in assay [1], 20; in [15], 18; in assay [16], 14; in assay [17], 24; in assay [18] it was 32. Further, the Growth inhibition stood at 10 in [19]; 4 in [20]; 16 in [21]; 16 in assay [6]; 22 in assay [7]; 4 in assay [22].

For `OC[C@H](NC[C@H]1NC[C@H](O)[C@@H]1O)c1ccccc1`, the Growth inhibition in assay [8] amounted to 26; in assay [23], 13; in assay [9] it was 22; in assay [13], 23; in [14], 16; in assay [24], 5. Further, the Growth inhibition came to 22 in assay [1]; 0 in assay [2]; 26 in [3]; 12 in assay [16]; 19 in [25]; 25 in [26]. The Growth inhibition is 19 in assay [27]; 22 in assay [28]; 13 in assay [5]; 15 in assay [20]; 8 in assay [6]; 19 in [7].

In the case of `O=C(OCC(NC[C@H]1NC[C@H](O)[C@@H]1O)c1ccccc1)c1cccc(Br)c1` (some centres not stated), the Growth inhibition in assay [8] is 25; in assay [10], 17; in assay [11] it was 31; in [12] it was 13; in assay [14], 21; in assay [29] it was 10. For the same compound, the Growth inhibition in assay [30] came to 16; in assay [15] it was 23; in assay [16] it was 24; in assay [17] it was 23; in assay [18] it was 34; in [19], 17. Moreover, the Growth inhibition worked out at 18 in [20]; 29 in assay [31]; 5 in assay [21]; 5 in assay [6]; 36 in [32]; 5 in assay [22].

With `O=C(OCC(NC[C@H]1NC[C@H](O)[C@@H]1O)c1ccccc1)c1ccccc1F` (some centres not stated), the Growth inhibition came out at 10 in assay [8]; 15 in assay [9]; 23 in assay [10]; 18 in assay [11]; 0 in [12]; 8 in assay [13]. For the same compound, the Growth inhibition in assay [14] was found to be 7; in [1], 26; in [15], 15; in [16] it was 14; in assay [17] it was 17; in assay [18], 26. The Growth inhibition stood at 6 in [19]; 3 in [20]; 18 in assay [21]; 17 in assay [7]; 0 in assay [22].

In the case of `O=C(OCC(NC[C@H]1NC[C@H](O)[C@@H]1O)c1ccccc1)c1ccc(Br)cc1` (some centres not stated), the Growth inhibition is 48 in [8]; 97 in assay [9]; 87 in assay [10]; 78 in [11]; 24 in assay [12]; 95 in [13]. The Growth inhibition in assay [14] is recorded as 17; in assay [1] it was 92; in [15] it was 33; in assay [16], 68; in assay [5], 5; in [17], 56. The Growth inhibition in assay [18] came out at 96; in [19], 15; in assay [20] it was 31; in assay [21], 60; in assay [7] it was 67; in [22] it was 11.

In the case of `O[C@H]1[C@@H](O)CN[C@@H]1CN[C@@H](COCc1cccc(F)c1)c1ccccc1`, the Growth inhibition in [8] was 14; in assay [9], 76; in assay [10] it was 34; in assay [11], 56; in assay [12], 6; in [13], 39. Also, the Growth inhibition in assay [14] amounted to 6; in [1], 27; in assay [15], 29; in assay [16], 41; in [17], 27; in [18] it was 53. In addition, the Growth inhibition in assay [19] amounted to 6; in [20] it was 12; in assay [21], 14; in [6] it was 14; in assay [7], 19; in [22], 2.

For orientation: inhibition means the share of the control response that was lost under treatment.
